According to ChEMBL document CHEMBL1144710, “epigenetic multiple ligands: mixed histone/protein methyltransferase, acetyltransferase, and class III deacetylase (sirtuin) inhibitors” (J Med Chem, 2008):
Active and inactive are the calls of the source. Unless noted, no cut-off for these calls is given here.

How the values were obtained:
[1] = system: U-937; test: Inhibition of histone H3R17 methylation in human U937 cells at 50 uM after 24 hrs; format: functional, cell-based
Method in brief: (§1)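 U937 cells treated at 50 µM for 24 h. Histones extracted with Triton buffer, then 0.2 M HCl overnight at 4 °C. 3–10 µg run on 15% SDS-PAGE and immunoblotted with anti-monomethyl-H3K4, monomethyl-H4R3 or dimethyl-H3R17 (1:500, overnight 4 °C), ECL detection. Loading controls: total H4 (H3K4), Ponceau Red (Arg marks).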

[2] = target: T1, Histone-lysine N-methyltransferase SETD7 (Homo sapiens) (UniProt Q8WTS6); test: Inhibition of human recombinant SET7 assessed as histone H3 protein methylation at 100 uM
T1 sequence (whole entry): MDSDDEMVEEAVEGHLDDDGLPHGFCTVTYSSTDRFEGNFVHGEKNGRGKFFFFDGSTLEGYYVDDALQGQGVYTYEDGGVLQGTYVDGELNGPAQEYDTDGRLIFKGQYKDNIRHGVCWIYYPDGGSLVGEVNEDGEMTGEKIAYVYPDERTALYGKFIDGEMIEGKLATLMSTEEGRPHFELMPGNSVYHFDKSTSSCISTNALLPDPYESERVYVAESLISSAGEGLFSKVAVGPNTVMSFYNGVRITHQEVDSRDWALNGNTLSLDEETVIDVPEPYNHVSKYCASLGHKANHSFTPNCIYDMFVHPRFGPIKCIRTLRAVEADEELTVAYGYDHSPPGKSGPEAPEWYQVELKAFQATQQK
Method in brief: (§2)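 Recombinant enzymes (0.2 µg) with substrate (0.5 µg: Npl3p for PRMT1, PABP1 for CARM1, histone H3 for SET7), 0.5 µM [3H]AdoMet and 100 µM compound in PBS pH 7.4 with 3.3% v/v DMSO, 90 min at 30 °C. Products separated by 10% SDS-PAGE, transferred to PVDF, detected by fluorography on film overnight.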

[3] = target: Protein arginine N-methyltransferase 1 (Homo sapiens) (UniProt Q99873); test: Inhibition of human recombinant PRMT1 assessed as nuclear ribonucleoprotein Npl3p methylation at 100 uM; method in brief: as §2
Protein arginine N-methyltransferase 1 (Homo sapiens), sequence (Q99873 whole entry, looked up): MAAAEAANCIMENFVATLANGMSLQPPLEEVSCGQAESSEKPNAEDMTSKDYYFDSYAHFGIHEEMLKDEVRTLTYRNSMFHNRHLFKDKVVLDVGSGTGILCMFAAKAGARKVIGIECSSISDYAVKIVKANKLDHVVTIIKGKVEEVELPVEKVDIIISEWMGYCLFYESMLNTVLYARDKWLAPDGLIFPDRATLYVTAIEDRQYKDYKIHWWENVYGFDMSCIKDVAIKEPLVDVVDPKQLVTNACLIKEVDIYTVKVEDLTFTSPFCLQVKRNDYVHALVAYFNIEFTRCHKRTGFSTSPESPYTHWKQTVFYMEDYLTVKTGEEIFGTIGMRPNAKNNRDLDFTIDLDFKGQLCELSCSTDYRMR

[4] = target: T2, NAD-dependent protein deacetylase sirtuin-2 (Homo sapiens) (UniProt Q8IXJ6); test: Inhibition of human SIRT2 at 25 uM
T2 sequence (whole entry): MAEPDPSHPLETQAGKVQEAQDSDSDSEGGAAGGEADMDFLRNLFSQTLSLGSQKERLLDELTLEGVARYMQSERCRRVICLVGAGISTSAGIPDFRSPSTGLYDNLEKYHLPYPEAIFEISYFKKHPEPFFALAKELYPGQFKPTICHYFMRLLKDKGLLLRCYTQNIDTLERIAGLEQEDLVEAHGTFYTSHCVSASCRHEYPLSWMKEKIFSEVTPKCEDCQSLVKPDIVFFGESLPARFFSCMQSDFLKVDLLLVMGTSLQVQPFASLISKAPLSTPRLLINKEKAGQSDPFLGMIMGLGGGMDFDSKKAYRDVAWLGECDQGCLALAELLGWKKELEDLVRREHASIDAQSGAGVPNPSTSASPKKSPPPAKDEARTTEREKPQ
Method in brief: (§3)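 Fluorescent two-stage assay. SIRT1 (1 U/well) or SIRT2 (5 U/well) with Fluor de Lys-SIRT1/2 substrate, NAD+ and compound at 25 µM, 37 °C for 2 h. Developer II containing nicotinamide then stopped the reaction and generated signal, read at ex 360/em 460 nm.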

[5] = target: Protein arginine N-methyltransferase 1 (Homo sapiens) (UniProt Q99873); test: Inhibition of human recombinant PRMT1 assessed as histone H4 methylation at 50 uM
[6] = target: T3, NAD-dependent protein deacetylase sirtuin-1 (Homo sapiens) (UniProt Q96EB6); test: Inhibition of human SIRT1 at 25 uM; method in brief: as §3
T3 sequence (whole entry): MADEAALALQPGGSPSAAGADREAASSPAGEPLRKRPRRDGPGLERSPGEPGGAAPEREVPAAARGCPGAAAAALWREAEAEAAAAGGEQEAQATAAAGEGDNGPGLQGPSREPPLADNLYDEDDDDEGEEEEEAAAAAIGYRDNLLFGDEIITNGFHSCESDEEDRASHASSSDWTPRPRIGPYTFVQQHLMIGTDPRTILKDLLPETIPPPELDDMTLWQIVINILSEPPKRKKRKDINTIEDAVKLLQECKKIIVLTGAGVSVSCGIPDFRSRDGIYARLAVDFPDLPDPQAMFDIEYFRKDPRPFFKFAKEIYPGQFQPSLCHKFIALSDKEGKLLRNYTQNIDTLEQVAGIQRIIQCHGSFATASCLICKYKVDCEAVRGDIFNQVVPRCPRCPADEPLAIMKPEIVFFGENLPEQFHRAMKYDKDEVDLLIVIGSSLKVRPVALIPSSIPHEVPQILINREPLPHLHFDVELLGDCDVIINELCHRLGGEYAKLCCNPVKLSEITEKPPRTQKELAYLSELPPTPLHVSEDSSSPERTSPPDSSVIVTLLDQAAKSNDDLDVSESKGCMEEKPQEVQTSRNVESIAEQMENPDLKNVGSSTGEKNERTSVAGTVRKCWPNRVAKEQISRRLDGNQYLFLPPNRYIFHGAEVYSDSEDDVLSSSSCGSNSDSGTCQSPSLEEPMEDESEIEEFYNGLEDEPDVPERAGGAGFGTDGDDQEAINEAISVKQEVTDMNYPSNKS

[7] = system: U-937; test: Inhibition of histone H4R3 methylation in human U937 cells at 50 uM after 24 hrs; format: functional, cell-based; method in brief: as §1
[8] = system: U-937; test: Inhibition of human p300/CBP in U937 cells at 50 uM assessed as histone H3 acetylation; format: cell-based
Method in brief: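 Source was U937 nuclear extract (10 µg per assay) as p300/CBP HAT, with histone H3 substrate and compound at 50 µM or DMSO control for 90 min. Acetyl-H3 detected by indirect ELISA, quantified against acetylated H3 peptide standard curves, […].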

[9] = target: RmtA (Emericella nidulans, UniProt Q5VLE3); test: Inhibition of Aspergillus nidulans RmtA
RmtA, sequence (Q5VLE3 whole entry, the tested form may be a part): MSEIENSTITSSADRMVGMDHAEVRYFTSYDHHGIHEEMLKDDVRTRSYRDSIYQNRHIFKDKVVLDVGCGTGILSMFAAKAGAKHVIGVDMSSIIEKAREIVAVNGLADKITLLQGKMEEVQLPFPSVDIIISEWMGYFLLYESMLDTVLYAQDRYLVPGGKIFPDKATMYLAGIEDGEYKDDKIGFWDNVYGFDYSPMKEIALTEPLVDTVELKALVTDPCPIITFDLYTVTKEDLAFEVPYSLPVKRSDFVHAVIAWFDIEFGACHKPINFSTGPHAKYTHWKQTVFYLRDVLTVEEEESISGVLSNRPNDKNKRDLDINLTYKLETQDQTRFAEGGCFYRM
Method in brief: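 Enzyme was GST-RmtA fusion expressed in E. coli BL21 and glutathione-affinity purified (500 ng), preincubated with compound for 15 min at room temperature. Then 20 µg chicken erythrocyte core histones and 0.55 µCi [3H]AdoMet were added, 30 min at 30 °C. Stopped with 25% TCA, filtered, counted by liquid scintillation.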

[10] = system: U-937; test: Induction of granulocytic differentiation in human U937 cells assessed as CD11c expression at 5 uM after 30 hrs; format: functional
Method in brief: (§4)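 U937 cells treated for 30 h, then stained with PE-conjugated CD11c (PE mouse IgG1 as control) for 30 min at 4 °C in the dark and resuspended in PBS with PI (0.25 µg/mL). Read-out is percent CD11c-positive/PI-negative cells, with dead PI-positive cells excluded. Coloured compounds limited the top dose to 5 µM or lower.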

[11] = target: T4, Histone-arginine methyltransferase CARM1 (Homo sapiens) (UniProt Q86X55); test: Inhibition of human recombinant CARM1 assessed as poly(A) binding protein 1 methylation at 100 uM; method in brief: as §2
T4 sequence (whole entry): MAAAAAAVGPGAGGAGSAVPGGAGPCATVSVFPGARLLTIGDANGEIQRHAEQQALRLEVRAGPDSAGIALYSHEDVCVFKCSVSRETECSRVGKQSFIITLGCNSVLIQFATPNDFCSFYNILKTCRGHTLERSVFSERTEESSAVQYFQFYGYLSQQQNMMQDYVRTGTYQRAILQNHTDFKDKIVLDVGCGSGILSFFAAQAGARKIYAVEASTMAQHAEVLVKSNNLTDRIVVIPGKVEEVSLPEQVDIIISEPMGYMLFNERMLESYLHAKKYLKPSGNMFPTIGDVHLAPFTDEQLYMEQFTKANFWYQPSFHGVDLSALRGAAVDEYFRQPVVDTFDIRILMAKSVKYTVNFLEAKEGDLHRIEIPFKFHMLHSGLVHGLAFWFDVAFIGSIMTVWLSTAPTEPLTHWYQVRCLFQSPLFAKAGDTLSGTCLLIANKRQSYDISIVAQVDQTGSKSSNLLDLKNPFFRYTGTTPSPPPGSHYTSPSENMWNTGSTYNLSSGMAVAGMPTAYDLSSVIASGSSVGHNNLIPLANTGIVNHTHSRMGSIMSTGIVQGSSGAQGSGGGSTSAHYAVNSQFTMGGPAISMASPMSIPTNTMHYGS

[12] = system: U-937; test: Inhibition of histone H3K4 methylation in human U937 cells at 50 uM after 24 hrs; format: functional, cell-based; method in brief: as §1
[13] = system: U-937; test: Induction of apoptosis in human U937 cells at 25 uM after 30 hrs; format: functional
Method in brief: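 Apoptosis read as caspase 3 activation by FACS, in U937 cells (RPMI, 10% fetal calf serum, 200000 cells/mL) exposed to 25 µM for 30 h.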

[14] = system: U-937; test: Cell cycle arrest in human U937 cells assessed as accumulation at G2 phase at 25 uM after 30 hrs; format: functional, cell-based
Method in brief: (§5)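 U937 cells in RPMI with 10% fetal calf serum, HEPES and glutamine, kept at 200000 cells/mL; treated at 25 µM for 30 h, then the distribution across cell cycle phases was analysed.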

[15] = target: RmtA (Emericella nidulans) (UniProt Q5VLE3); test: Inhibition of Aspergillus nidulans RmtA at 89.4 uM
RmtA (Emericella nidulans), sequence (Q5VLE3 as listed by the source): as the sequence (Q5VLE3 whole entry, the tested form may be a part) above

[16] = system: U-937; test: Induction of granulocytic differentiation in human U937 cells assessed as CD11c expression at 0.5 uM after 30 hrs; format: functional; method in brief: as §4
[17] = target: RmtA (Emericella nidulans) (UniProt Q5VLE3); test: Inhibition of Aspergillus nidulans RmtA at 90 uM
[18] = system: U-937; test: Induction of cell cycle arrest in human U937 cells at 25 uM after 30 hrs; format: functional, cell-based; method in brief: as §5
[19] = system: U-937; test: Induction of granulocytic differentiation in human U937 cells assessed as CD11c expression at 1 uM after 30 hrs; format: functional; method in brief: as §4

Row | Structure (SMILES) | Activity [2] | Activity [3] | inhibition [4] [%] | inhibition [5] [%] | inhibition [6] [%] | IC50 [9] [µM] | Activity [11] | inhibition [15] [%] | inhibition [17] [%] | Activity [1] | Activity [7] | inhibition [8] [%] | Activity [10] [%] | Activity [12] | Activity [13] [%] | Activity [14] | Activity [16] [%] | Activity [18] | Activity [19] [%]
1 | CN1C/C(=C\c2cc(Br)c(O)c(Br)c2)C(=O)/C(=C/c2cc(Br)c(O)c(Br)c2)C1 | Active | Active | 64 | 73 | 63 | 39 | Active | – | – | Active | Active | 87 | 53.2 | Active | 1 | Active | – | – | –
2 | O=C1/C(=C/c2ccc(O)c(Br)c2)CCCC/C1=C\c1ccc(O)c(Br)c1 | inactive | inactive | – | – | – | – | Active | 0 | – | Active | Active | – | – | Active | – | – | – | – | –
3 | O=C1OC2(c3ccccc31)c1cc(Br)c(O)c(Br)c1Oc1c2cc(Br)c(O)c1Br [EOSIN] | Active | Active | 31 | 96 | 33 | 18 | Active | – | – | Active | Active | 20 | – | – | 0.5 | – | – | inactive | 5.7

Continued, in another order:

Row | Activity [2] | Activity [3] | inhibition [4] [%] | inhibition [5] [%] | inhibition [6] [%] | IC50 [9] [µM] | Activity [11] | inhibition [15] [%] | inhibition [17] [%] | Structure (SMILES) | Activity [1] | Activity [7] | inhibition [8] [%] | Activity [10] [%] | Activity [12] | Activity [13] [%] | Activity [14] | Activity [16] [%] | Activity [18] | Activity [19] [%]
4 | Active | – | 100 | 76 | 61 | 69 | Active | – | – | O=C(/C=C/c1cc(Br)c(O)c(Br)c1)/C=C/c1cc(Br)c(O)c(Br)c1 | Active | Active | 100 | 95.2 | Active | 1.1 | Active | 77 | – | –
5 | – | – | – | – | – | – | – | – | 0 | O=C(c1cc(Br)c(O)c(Br)c1)c1cc(Br)c(O)c(Br)c1 | Active | Active | – | – | Active | – | – | – | – | –
